These results are taken from ChEMBL document CHEMBL1138477, “8-(4-Methoxyphenyl)pyrazolo[1,5-a]-1,3,5-triazines: selective and centrally active corticotropin-releasing factor receptor-1 (CRF1) antagonists” (J Med Chem, 2009).

The subject of data set [1] is Rattus norvegicus. The experiment in a line: Ex vivo receptor occupancy of CRF1 receptor in Sprague-Dawley rat brain at 10 mg/kg, po by [125I]sauvagine binding and autoradiography relative to control. In kind it is functional. Summed up: (§1)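 Sprague-Dawley rats dosed po at 0.3, 1, 3, 10, 30 mg/kg in the defensive-withdrawal vehicle and protocol; brains removed, sectioned, frozen at -80 °C, then ex vivo binding gave occupancy relative to vehicle-treated rats; mean ± SEM.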

Data set [2] deals with Rattus norvegicus. The data set is described as follows: Anxiolytic-like activity in Sprague-Dawley rat assessed as decrease in latency to exit dark chamber at 30 mg/kg, po measured after 1 hr by defensive withdrawal test relative to control. In kind it is functional. More on the design: scale not given: the % may be the effect or the level left. Summed up:
(§2)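 Male Sprague-Dawley rats (180-300 g), individually housed; open field with cylindrical dark chamber; oral dosing in 0.25% Methocel 1 h before a 15 min session scored blind via video; latency to place all four paws in open field recorded, maximum 900 s; test doses 1.0, 3.0, 10, 30 mg/kg; positive control at 10 mg/kg; n = 12/dose; Kruskal-Wallis then Mann-Whitney U.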

Data set [3] concerns Rattus norvegicus. The experiment in a line: Anxiolytic-like activity in Sprague-Dawley rat assessed as decrease in latency to exit dark chamber at 10 mg/kg, po measured after 1 hr by defensive withdrawal test relative to control. The format is functional. More on the design: scale not given: the % may be the effect or the level left. Summed up: as §2
For data set [4], the system named is Rattus norvegicus. The data set is described as follows: Ex vivo receptor occupancy of CRF1 receptor in Sprague-Dawley rat brain at 0.3 mg/kg, po by [125I]sauvagine binding and autoradiography relative to control. In kind it is functional. The procedure, abridged: as §1
Data set [5] in a line: Tmax in male Sprague-Dawley CD rat at 5 mg/kg, po. In kind it is ADME, organism-based. More on the design: dose 5 mg/kg, route oral. The settings on record: in vivo. The procedure, abridged: (§3)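 Sprague-Dawley CD rats: 1 mg/kg iv bolus in 20% ethanol/saline (apparent pH 3.4) to 3 males and 3 females; 5 mg/kg po in 0.5% methylcellulose with 1% Tween-80 to 3 males. Jugular blood into EDTA, predose to 32 h. Free base quantified by LC/MS after solid-phase extraction (range 5-5000 nM); noncompartmental analysis; F relative to iv.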

Data set [6] in a line: Clearance in female Sprague-Dawley CD rat at 1 mg/kg, iv. In kind it is ADME, organism-based. Also noted: dose 1 mg/kg, route intravenous. The note with it: in vivo. Summed up:
as §3

The subject of data set [7] is Rattus norvegicus. The experiment in a line: Toxicity in Sprague-Dawley rat assessed as total distance traveled at 30 mg/kg, po after 1 hr by open-field locomotor activity test. The format is organism-based. More on the design: dose 30 mg/kg, route oral. The note with it: in vivo. Summed up:
(§4)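 Male Sprague-Dawley rats received a single oral gavage dose of 30 mg/kg (free base weight) in 0.5% methocel–Tween-80 (99:1) or vehicle alone. Behaviour was assessed 1 h postdose, as time on the rotorod in seconds for the rotorod test and total distance travelled in cm for open-field locomotor activity. Values are mean ± SEM, n = 8 per group.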

The test system of data set [8] is Rattus norvegicus. The data set is described as follows: Ex vivo receptor occupancy of CRF1 receptor in Sprague-Dawley rat brain at 1 mg/kg, po by [125I]sauvagine binding and autoradiography relative to control. In kind it is functional. The procedure, abridged: as §1
A short description of data set [9]: Volume of distribution at steady state in female Sprague-Dawley CD rat at 1 mg/kg, iv. The settings on record: in vivo, read-out: Vdss. The format is ADME, organism-based. Also noted: dose 1 mg/kg, route intravenous. The procedure, abridged: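 Female Sprague-Dawley CD rats (n = 3) given a single 1 mg/kg iv bolus (free base) in 20% ethanol/physiological saline (apparent pH 3.4). Jugular vein blood taken into EDTA from predose to 32 h. Plasma assayed by solid-phase extraction and LC/MS with an internal standard (range 5–5000 nM). Noncompartmental analysis; mean ± SD.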

Data set [10] is described as follows: Elimination half life in female Sprague-Dawley CD rat at 1 mg/kg, iv. The format is ADME, organism-based. More on the design: dose 1 mg/kg, route intravenous. The settings on record: in vivo, read-out: beta t1/2 (converted). The procedure, abridged: as §3
Data set [11] is described as follows: Elimination half life in male Sprague-Dawley CD rat at 1 mg/kg, iv. The format is ADME, organism-based. Also noted: dose 1 mg/kg, route intravenous. The settings on record: in vivo, read-out: beta t1/2 (converted). Summed up: as §3
The subject of data set [12] is Rattus norvegicus. The experiment in a line: Ex vivo receptor occupancy of CRF1 receptor in Sprague-Dawley rat brain at 3 mg/kg, po by [125I]sauvagine binding and autoradiography relative to control. In kind it is functional. Summed up: as §1
Data set [13] deals with Rattus norvegicus. The experiment in a line: Ex vivo receptor occupancy of CRF1 receptor in Sprague-Dawley rat brain at 30 mg/kg, po by [125I]sauvagine binding and autoradiography relative to control. The format is functional. Summed up:
as §1

In data set [14] the test system is Rattus norvegicus. The data set is described as follows: Anxiolytic-like activity in Sprague-Dawley rat assessed as decrease in latency to exit dark chamber at 3 mg/kg, po measured after 1 hr by defensive withdrawal test relative to control. More on the design: scale not given: the % may be the effect or the level left. In kind it is functional. Summed up:
as §2

In data set [15] the test system is Rattus norvegicus. The data set is described as follows: Hepatic blood flow in iv dosed male Sprague-Dawley CD rat. The settings on record: in vivo. In kind it is ADME, organism-based, Liver.
Data set [16] concerns Rattus norvegicus. The data set is described as follows: Toxicity in Sprague-Dawley rat assessed as time spent on rotarod at 30 mg/kg, po after 1 hr by rotarod test. The format is organism-based. More on the design: dose 30 mg/kg, route oral. The note with it: in vivo. Summed up: as §4
(The rotarod test checks motor coordination on a turning rod.)

Data set [17] concerns Rattus norvegicus. The data set is described as follows: Anxiolytic-like activity in Sprague-Dawley rat assessed as increase in time spent in open arms at 30 mg/kg, po measured after 1 hr by elevated plus maze test. Also noted: dose 30 mg/kg. In kind it is functional, organism-based. Summed up:
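Group-housed male Sprague-Dawley rats (180-300 g) dosed po in 0.25% Methocel 1 h before elevated plus maze; arm entry defined as all four paws in arm; percent time in open arms scored; test doses 1.0, 3.0, 10, 30 mg/kg; positive control at 18 mg/kg; n = 13-15/dose; mean ± SEM, ANOVA then Fisher's LSD.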

In data set [18] the test system is Rattus norvegicus. The data set is described as follows: Ex vivo receptor occupancy of CRF1 receptor in po dosed Sprague-Dawley rat brain by [125I]sauvagine binding and autoradiography relative to control. The format is functional. The settings on record: read-out: MED. The procedure, abridged:
as §1

The nature of data set [19]: Oral bioavailability in male Sprague-Dawley CD rat at 5 mg/kg relative to 1 mg/kg, iv dose. In kind it is ADME, organism-based. The settings on record: in vivo. The procedure, abridged: as §3
A short description of data set [20]: Clearance in male Sprague-Dawley CD rat at 1 mg/kg, iv. The format is ADME, organism-based. More on the design: dose 1 mg/kg, route intravenous. The settings on record: in vivo. Summed up: as §3
Data set [21] deals with Rattus norvegicus. The data set is described as follows: Hepatic blood flow in iv dosed female Sprague-Dawley CD rat. The format is ADME, organism-based, Liver. The note with it: in vivo.
A short description of data set [22]: Tmax in Beagle dog at 20 mg/kg, po. The format is ADME, organism-based, Canis lupus familiaris. Also noted: dose 20 mg/kg, route oral. The settings on record: in vivo.
A short description of data set [23]: Clearance in Beagle dog at 1 mg/kg, iv. In kind it is ADME, organism-based, Canis lupus familiaris. Also noted: dose 1 mg/kg, route intravenous. The note with it: in vivo. The procedure, abridged:
(§5)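 Male beagle dogs (8.0-11.0 kg) dosed iv or po (5 mg/kg oral suspension in 0.5% methylcellulose with 1% Tween-80); plasma sampled 0.25-24 h; liquid-liquid extraction with hexane/ether, LC/MS/MS, quantitation limit 1 ng/mL (2.42 nM); noncompartmental parameters as free base.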

Data set [24] is described as follows: Elimination half life in Beagle dog at 1 mg/kg, iv. The note with it: in vivo, read-out: beta t1/2 (converted). More on the design: dose 1 mg/kg, route intravenous. In kind it is ADME, organism-based, Canis lupus familiaris. Summed up:
as §5

The nature of data set [25]: Cmax in Beagle dog at 20 mg/kg, po. In kind it is ADME, organism-based, Canis lupus familiaris. Also noted: dose 20 mg/kg, route oral. The note with it: in vivo.
The nature of data set [26]: Volume of distribution at steady state in Beagle dog at 1 mg/kg, iv. More on the design: dose 1 mg/kg, route intravenous. The settings on record: in vivo, read-out: Vdss. In kind it is ADME, organism-based, Canis lupus familiaris. Summed up: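 Male beagle dogs (8.0-11.0 kg) dosed intravenously. Plasma sampled at 0.25, 0.5, 1, 2, 4, 6, 8, 12 and 24 h after dosing. Liquid–liquid extraction in hexane/ether, then LC/MS/MS assay (quantitation limit 1 ng/mL). Concentrations expressed as free base. Parameters obtained by noncompartmental analysis as for rat. Mean ± SD.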

Data set [27] in a line: Oral bioavailability in Beagle dog at 20 mg/kg. The format is ADME, organism-based, Canis lupus familiaris. The note with it: in vivo.

Calls of active or inactive are those of the source.

By Tmax is commonly meant the time at which the peak concentration occurs. The term clearance denotes a measure of how efficiently the substance is removed, as volume per time. What is called bioavailability is the share of a dose that reaches the circulation, judged against a reference dose that is usually intravenous. In the case of `COCCN(CCOC)c1nc(C)nc2c(-c3ccc(OC)cc3C)c(C)nn12`, the Activity with Rattus norvegicus [1] turned out to be 60%; in the data set on Rattus norvegicus [2], 59%; with Rattus norvegicus [3] it was 73%; in the data set with Rattus norvegicus [4] it was 12%; in the data set on Rattus norvegicus [7] it was 4986 cm; in the data set with Rattus norvegicus [8] it was 17%. The Activity was found to be 48% in the data set with Rattus norvegicus [12], 82% with Rattus norvegicus [13] and 62% with Rattus norvegicus [14]. In data set [5], the Tmax came out at 0.5 h. Further, the clearance in [6] was 0.87 L/h/kg; in data set [20], 1.2 L/h/kg. For the same compound, the Vd in data set [9] was 12.2 L/kg. In addition, the half-life in data set [10] is 11.9 h; in data set [11], 9.7 h. In addition, the QH with Rattus norvegicus [15] and with Rattus norvegicus [21] was 3.3 L/h/kg in each case. The Time in the data set on Rattus norvegicus [16] was 158 s. The result in the data set with Rattus norvegicus [17] was Active. Further, in the data set with Rattus norvegicus [18], the minimal effective dose was 3 mg/kg. In data set [19], the bioavailability amounted to 51%.
One may read the Cmax as the maximum level reached in the sampled fluid or tissue. For the compound `CC[C@@H](C)Nc1nc(C)nc2c(-c3c(C)cc(OC)cc3OC)c(C)nn12`, the Tmax in data set [22] amounted to 4 h. Also, the clearance in [23] was 0.6 L/h/kg. Also, the half-life in [24] is 33.3 h. The compound also displayed a Cmax in [25] of 1.94 µM. For the same compound, the Vd in data set [26] amounted to 14.8 L/kg. Besides, the bioavailability in [27] is 4.7%.
